Source: PubChem (several laboratories)
Only some compounds are listed: those with a hit (about 1.2% of all), similar ones and a draw of the others.
Hep lipid drop = inhibitors of hepatocyte lipid droplet formation, primary screen, imaging, high-throughput imaging, BODIPY stain | AML12 mouse hepatocytes, oleate lipid droplets | inhibition, % at 6.5 µM | AID 1656, 2009 | actives 0.4% (n = 240,000);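 active means lipid droplet intensity inhibited by at least 50%, with more than 500 cells counted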
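Assay system: AML12 hepatocytes (mouse); Probe or stimulus: oleic acid at 100 µM to induce lipid droplet formation; Dosing: compound at 6.5 µM only; Schedule: compound with oleate, overnight; Detection: fluorescence imaging, 20x objective, two fields per well; Measure: % inhibition of lipid droplet signal.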
proCasp7 act = procaspase-7 activators, primary screen, counter-screen for procaspase-3 activator project, biochemical, absorbance, HTS, human | Caspase-7 (Homo sapiens), P55210 | activation, % at 8.5 µM | AID 463210, 2010 | recombinant procaspase-7, Ac-DEVD-pNA absorbance 405 nm; D23A/D198A/D206A triple mutant, cannot self-cleave; scale: DMSO 0, 5 µM enzyme 100 | actives 0.093% (n = 330,000);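 active means percent activation above the screen-wide mean plus 3 SD, cut at about 25% in these data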
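Assay system: Uncleavable procaspase-7 mutant enzyme | Input: 2 µM procaspase-7 mutant as dispensed | Timing: 1 h compound preincubation, 2 h substrate cleavage, 25 °C | Repeats: One well per compound | Control set: DMSO wells as 0%, DMSO with 5 µM added PC-7 as 100% | Technique: Epi-absorbance of released pNA at 405 nm, two timepoints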
Rce1 inh = yeast Rce1p protease inhibitors, primary screen, biochemical, fluorescence, cell-free homogeneous. CAAX prenyl protease 2 (Saccharomyces cerevisiae (strain ATCC 204508 / S288c)), Q03530. yeast membranes, quenched prenylated peptide cleavage fluorescence. calls only. actives 0.27% (n = 290,000). AID 2563, 2010;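 active means fall in fluorescence gain of 50% or more versus controls, with final raw signal at or below 3038400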
p-CIP stab down = p/CIP-EGFP fusion destabilizers, primary screen, fluorescence, F442A cells; actives 0.01% (n = 290,000); AID 1984, 2009; Q05BA5; 16 h; decrease of EGFP signal, % at 10 µM;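 active means EGFP signal decrease of at least 30% at 10 µM or well 3 SD below plate mean, unless failing retest; inactive means the rest, including hits failing retest or dose response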
Target sequence (Q05BA5 1-1403): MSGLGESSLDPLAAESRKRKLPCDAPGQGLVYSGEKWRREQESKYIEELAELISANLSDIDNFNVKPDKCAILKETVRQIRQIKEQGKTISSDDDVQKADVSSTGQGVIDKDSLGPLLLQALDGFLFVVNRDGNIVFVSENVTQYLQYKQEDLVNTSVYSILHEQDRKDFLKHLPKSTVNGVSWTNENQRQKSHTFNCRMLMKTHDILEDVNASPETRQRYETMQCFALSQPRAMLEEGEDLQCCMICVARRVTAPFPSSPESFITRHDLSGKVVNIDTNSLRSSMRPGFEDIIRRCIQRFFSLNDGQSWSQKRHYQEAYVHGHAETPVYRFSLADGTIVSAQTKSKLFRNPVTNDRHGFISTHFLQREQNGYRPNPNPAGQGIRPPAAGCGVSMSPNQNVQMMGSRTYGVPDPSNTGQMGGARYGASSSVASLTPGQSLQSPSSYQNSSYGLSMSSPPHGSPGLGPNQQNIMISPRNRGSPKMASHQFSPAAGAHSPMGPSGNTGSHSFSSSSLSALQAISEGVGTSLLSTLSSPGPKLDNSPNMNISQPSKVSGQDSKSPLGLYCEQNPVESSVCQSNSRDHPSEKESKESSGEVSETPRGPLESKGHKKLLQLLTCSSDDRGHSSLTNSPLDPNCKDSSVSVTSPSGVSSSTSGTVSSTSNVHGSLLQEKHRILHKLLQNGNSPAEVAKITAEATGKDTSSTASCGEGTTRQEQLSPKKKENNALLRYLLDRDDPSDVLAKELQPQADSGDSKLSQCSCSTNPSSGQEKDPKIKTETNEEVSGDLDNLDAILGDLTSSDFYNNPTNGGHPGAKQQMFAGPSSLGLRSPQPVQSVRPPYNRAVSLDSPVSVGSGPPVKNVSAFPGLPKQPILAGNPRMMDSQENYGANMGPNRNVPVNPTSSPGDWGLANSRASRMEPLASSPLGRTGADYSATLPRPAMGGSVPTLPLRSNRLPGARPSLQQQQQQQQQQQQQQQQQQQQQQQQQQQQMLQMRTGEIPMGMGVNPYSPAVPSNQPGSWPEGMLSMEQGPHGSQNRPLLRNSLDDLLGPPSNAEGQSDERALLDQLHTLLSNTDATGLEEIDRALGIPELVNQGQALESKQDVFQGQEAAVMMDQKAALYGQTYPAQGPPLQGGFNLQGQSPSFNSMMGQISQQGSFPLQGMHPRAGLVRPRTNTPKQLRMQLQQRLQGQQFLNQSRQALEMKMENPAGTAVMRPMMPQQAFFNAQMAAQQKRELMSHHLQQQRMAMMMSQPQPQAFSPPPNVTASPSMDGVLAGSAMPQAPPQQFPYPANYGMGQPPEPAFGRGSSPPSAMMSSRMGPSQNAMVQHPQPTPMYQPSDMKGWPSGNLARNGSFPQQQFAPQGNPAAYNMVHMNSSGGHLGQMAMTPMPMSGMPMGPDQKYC
proCasp3 act = activators of human procaspase-3 D3A mutant, primary screen, biochemical, absorbance, PC-3 D3A mutant, single concentration. actives 0.11% (n = 330,000). recombinant procaspase-3 D3A, Ac-DEVD-pNA absorbance 405 nm. Caspase-3 (Homo sapiens), P42574. activation, % at 8.5 µM;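 active means activation above the mean of all tested compounds plus 3 SD, cut at about 21% in these data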
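Test system: Procaspase-3 D3A mutant; medium: Zinc-free HEPES/NaCl buffer with 0.01% Triton X-100 at pH 7.4; reagent: DEVD-pNA substrate; doses: one concentration, 8.5 µM nominal, 0.8% DMSO; times: 1 h preincubation plus 2 h reaction at 25 °C; signal: Epi-absorbance at 405 nm of released p-nitroaniline, 0 and 120 min; replicates: singlicate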
FXN GAA850 act = FXN promoter activators, primary screen, cell-based, luciferase luminescence, HEK293 lucGAA850 | HEK293 lucGAA850 FXN promoter luciferase reporter, 24 h; percent of 10 µM SAHA response | activation, % at 6 µM | AID 540364, 2011 | actives 0.56% (n = 360,000);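 active means activation above the average of all compounds screened plus 3 SD, cutoff fixed separately per campaign, cut at about 7.5% in these data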
PC3 dual counter = procaspase-3 activators, counter-screen for dual procaspase-3/7 activator project, biochemical, absorbance, PC-3 D3A mutant, human. shares compounds with proCasp7 act. recombinant PC-3 D3A, Ac-DEVD-pNA absorbance 405 nm; aspartates 9, 28, 175 changed to alanine; 100% = enzyme control. activation, % at 8.5 µM. 290 tested, under 10 active;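 active means mean percent activation across triplicates above a set limit taken from the earlier primary procaspase-3 screen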
Procasp7 act = activation of procaspase-7 enzyme – biochemical, absorbance, human, dual procaspase-3/-7 activator project, confirmation | shares compounds with proCasp7 act | recombinant procaspase-7, Ac-DEVD-pNA absorbance 405 nm; D23A/D198A/D206A mutant that cannot self-cleave | activation, % at 8.5 µM | 290 tested, under 10 active | AID 493115, 2011;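 active means mean activation above a set limit carried over from the earlier primary screen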
Large screens that a line does not name were inactive (follow-up assays come after a bar, where shown).

COc1c2ccccc2c(OC)c2ccccc12	proCasp7 act 63, proCasp3 act 81 | PC3 dual counter inactive | Procasp7 act inactive
CCOc1ccc(CNC(=O)Cn2nc(C)c3c(C)n(-c4ccc(C)cc4)nc3c2=O)cc1	none
COc1ccc(/C=N/NC(=O)c2sc3nc(C)cc(C)c3c2N)cc1	proCasp7 act 49 | PC3 dual counter inactive | Procasp7 act inactive
CSc1nnc(-c2cc3c(s2)-c2ccccc2CC3)o1	proCasp7 act 33 | PC3 dual counter inactive | Procasp7 act inactive
Cc1cc(C(=O)N[C@H](c2ccccc2)[C@@]2(C)C[C@@H]2[C@@H](C)C(=O)Nc2ccc3ccccc3c2)no1	none
CC(=O)c1ccc(N=Nc2c(C)[nH]n(-c3ccccc3)c2=O)cc1	none
Cc1cc(C)cc(NC(=O)C2CCCN(c3ncccn3)C2)c1 (centres undefined)	none
COc1ccc(OC)c(/C=N/NC(=O)c2cc3c(OC)cccc3[nH]2)c1	proCasp7 act 38 | PC3 dual counter inactive | Procasp7 act inactive
CC(=O)Nc1ccc(C2=NN(c3ccccc3)C(c3cccs3)C2)cc1 (centres undefined)	proCasp7 act 126, proCasp3 act 157 | PC3 dual counter inactive | Procasp7 act inactive
OC1COC(c2ccccc2)OC1C(O)C1OC(c2ccccc2)OCC1O (centres undefined)	none (no result: Hep lipid drop, proCasp7 act, Rce1 inh, p-CIP stab down, proCasp3 act)
CCCCn1c(=O)c2c(nc3n2CCCN3Cc2ccccc2)n(C)c1=O	none (no result: proCasp7 act, proCasp3 act)
CC=CCn1c(SCc2ccccc2)nc2c1c(=O)[nH]c(=O)n2C	none (no result: Hep lipid drop, proCasp7 act, Rce1 inh, p-CIP stab down, proCasp3 act)
O=c1cc(-c2ccc(O)cc2)oc2ccc3ccccc3c12	proCasp7 act 29, proCasp3 act 22 (no result: Hep lipid drop, Rce1 inh, p-CIP stab down) | PC3 dual counter inactive | Procasp7 act inactive
O=c1[nH]c(-c2ccccc2)nc2sc(-c3ccccc3)cc12	proCasp7 act 26, proCasp3 act 29 | PC3 dual counter inactive | Procasp7 act inactive
Cn1ccsc1=NC(=O)c1ccc(Cl)c([N+](=O)[O-])c1	none
COc1ccc(/C=N\Nc2ccc([N+](=O)[O-])cc2[N+](=O)[O-])c(C(=O)O)c1OC	none
CCOc1ccccc1N(CC)C(=O)c1cc2c(s1)-c1ccccc1S(=O)(=O)C2	none (no result: Hep lipid drop, proCasp7 act, Rce1 inh, p-CIP stab down, proCasp3 act)
c1ccc(COc2cccc(-c3cc4nc(NCCCn5ccnc5)ccn4n3)c2)cc1	none (no result: Hep lipid drop, proCasp7 act, Rce1 inh, p-CIP stab down, proCasp3 act)
O=C(NCCN1CCCC1)C1CCC(=O)N(CCCN2CCOCC2)C1 (centres undefined)	proCasp7 act 45 | PC3 dual counter inactive | Procasp7 act inactive
Cc1ccc(Cn2c(=O)c3cccnc3n(CC(=O)Nc3cccc(C(F)(F)F)c3)c2=O)cc1	proCasp7 act 42 | PC3 dual counter inactive | Procasp7 act inactive
COc1ccc(-c2nc3ccccc3nc2-c2ccc(OC)cc2)cc1	proCasp7 act 33, proCasp3 act 32 | PC3 dual counter inactive | Procasp7 act inactive
CCOC(=O)c1ccc2nc(NC(=O)c3ccco3)sc2c1	proCasp7 act 30, proCasp3 act 24 | PC3 dual counter inactive | Procasp7 act inactive
CCCS(=O)(=O)NC(=O)C1(C)CCCN(C(=O)c2cccc(C(F)(F)F)c2)C1 (centres undefined)	none (no result: Hep lipid drop, proCasp7 act, Rce1 inh, p-CIP stab down, proCasp3 act)
